Measured values from ChEMBL document CHEMBL1155465, “"Viologen" dendrimers as antiviral agents: the effect of charge number and distance” (J Med Chem, 2010).

Columns and labels:
[1] = tested on: Human immunodeficiency virus 1; assay: Antiviral activity against HIV1 3B infected in human MT4 cells after 5 days by MTT assay; assay type: functional, organism-based; settings: Human immunodeficiency virus 1, 3B, MT4, 120 h
In short: (§1)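 MT-4 cells in RPMI 1640 with 10% heat-inactivated FCS, 2 mM L-glutamine, 0.1% bicarbonate and gentamicin, seeded at 6 × 10⁵ cells/mL final with virus or mock infection. Viability read by MTT after 5 days at 540 and 690 nm, using the median OD of three wells. CC50 is 50% loss of mock-infected OD540. EC50 is 50% inhibition of virus-induced CPE. SI = CC50/EC50. Mean ± SD of ≥2 experiments.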

[2] = tested on: Human immunodeficiency virus 2; assay: Antiviral activity against HIV2 ROD infected in human MT4 cells after 5 days by MTT assay; assay type: functional, organism-based; settings: Human immunodeficiency virus 2, ISOLATE ROD, MT4, 120 h; in short: as §1
[3] = tested on: Simian immunodeficiency virus; assay: Antiviral activity against SIV MAC251 infected in human MT4 cells after 5 days by MTT assay; assay type: functional, organism-based; settings: MAC251, MT4, 120 h; in short: as §1
[4] = Cytotoxicity against human MT4 cells after 5 days by MTT assay; assay type: cell-based; in short: as §1
[5] = Selectivity index, ratio of CC50 for human MT4 cells to EC50 for HIV1 3B; assay type: toxicity, cell-based; settings: read-out: Ratio CC50/EC50; in short: as §1
[6] = tested on: Human immunodeficiency virus 1; assay: Antiviral activity against HIV1 3B infected in human PBMC assessed as inhibition of viral p24 antigen production by ELISA; assay type: functional, organism-based; settings: Human immunodeficiency virus 1, 3B
In short: (§2)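 PBMCs infected with HIV-1 IIIB and cultured with a range of compound concentrations. EC50 is 50% inhibition of supernatant p24 core antigen (ELISA) relative to drug-free culture. CC50 is 50% reduction in cell viability. SI = CC50/EC50. Mean ± SD of ≥2 experiments.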

[7] = Cytotoxicity against human PBMC after 5 days by MTT assay; assay type: cell-based; in short: as §2
[8] = Selectivity index, ratio of CC50 for human PBMC to EC50 for HIV1 3B; in short: as §2
[9] = tested on: Human immunodeficiency virus 1; assay: Antiviral activity against HIV1 3B infected in human MT4 cells assessed as time-of-addition prolongation at 100 ug/ml after 31 hrs post infection by ELISA; assay type: functional
In short: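 Time-of-addition: MT-4 cells infected with HIV-1 IIIB at moi 0.5 for a 1 h adsorption, then plated at 45000 cells/well at 37 °C. Compound added at 0, 1, 2, 3, 4, 5, 6, 7, 8, 24 or 25 h post-infection. Supernatant p24 antigen measured by ELISA at 31 h post-infection.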

[10] = tested on: Human immunodeficiency virus 1; assay: Antiviral activity against HIV1 NL4-3 pseudotyped with VSV-G envelope infected in human C8166 cells assessed as inhibition of GFP expression after 48 hrs by flow cytometry; assay type: functional, organism-based
In short: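 VSV-G-pseudotyped (env-deficient) GFP-encoding NL4.3 taken from transfection supernatant at 60 h and clarified at 450g for 10 min. Used to infect 3 × 10⁴ C8166 cells (RPMI 1640, 10% FCS) with graded compound concentrations. GFP expression read by flow cytometry 48 h post-infection, with the no-compound infection control set as 100%.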

[11] = tested on: Human immunodeficiency virus 1; assay: Antiviral activity against HIV1 3B infected in human A72 Jurkat cells assessed as inhibition of GFP expression after 48 hrs by flow cytometry; assay type: functional, organism-based; settings: Human immunodeficiency virus 1, 3B
In short: (§3)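 Acutely infected A72 Jurkat cells. EC50 (μg/mL) is the concentration giving 50% inhibition of GFP expression relative to drug-free infection. CC50 is 50% reduction in cell viability. SI = CC50/EC50. Mean ± SD of ≥2 experiments.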

[12] = tested on: Human immunodeficiency virus 2; assay: Antiviral activity against HIV2 ROD infected in human A72 Jurkat cells assessed as inhibition of GFP expression after 48 hrs by flow cytometry; assay type: functional, organism-based; settings: Human immunodeficiency virus 2, ISOLATE ROD; in short: as §3
[13] = tested on: Human immunodeficiency virus 1; assay: Antiviral activity against HIV1 NL4-3 infected in human A72 Jurkat cells assessed as inhibition of GFP expression after 48 hrs by flow cytometry; assay type: functional, organism-based; settings: Human immunodeficiency virus 1, NL4-3, Jurkat; in short: as §3
[14] = tested on: Human immunodeficiency virus; assay: Antiviral activity against AZT-resistant HIV infected in human A72 Jurkat cells assessed as inhibition of GFP expression after 48 hrs by flow cytometry; assay type: functional, organism-based; settings: Human immunodeficiency virus 1, Jurkat; in short: as §3
[15] = tested on: Human immunodeficiency virus; assay: Antiviral activity against HIV S056 infected in human A72 Jurkat cells assessed as inhibition of GFP expression after 48 hrs by flow cytometry; assay type: functional, organism-based; settings: Human immunodeficiency virus 1, S056, Jurkat; in short: as §3
[16] = tested on: Human immunodeficiency virus; assay: Antiviral activity against HIV S067 infected in human A72 Jurkat cells assessed as inhibition of GFP expression after 48 hrs by flow cytometry; assay type: functional, organism-based; settings: Human immunodeficiency virus 1, S067, Jurkat; in short: as §3
[17] = tested on: Human immunodeficiency virus; assay: Antiviral activity against HIV S07 infected in human A72 Jurkat cells assessed as inhibition of GFP expression after 48 hrs by flow cytometry; assay type: functional, organism-based; settings: Human immunodeficiency virus 1, S07, Jurkat; in short: as §3
[18] = Cytotoxicity against human Jurkat A72 cells by MTT assay; assay type: cell-based; in short: as §3
[19] = Selectivity index, ratio of CC50 for human Jurkat A72 cells to EC50 for HIV1 3B; assay type: toxicity, cell-based; settings: read-out: Ratio CC50/EC50; in short: as §3
[20] = tested on: Human alphaherpesvirus 1; assay: Antiviral activity against HSV1 KOS infected in human E6SM cell assessed as inhibition of virus-induced cytopathicity; assay type: functional, organism-based; settings: Human alphaherpesvirus 1, KOS
[21] = tested on: Human alphaherpesvirus 2; assay: Antiviral activity against HSV2 G infected in human E6SM cell assessed as inhibition of virus-induced cytopathicity; assay type: functional, organism-based; settings: Human alphaherpesvirus 2, strain G
[22] = tested on: Vaccinia virus; assay: Antiviral activity against Vaccina virus infected in human E6SM cell assessed as inhibition of virus-induced cytopathicity; assay type: functional, organism-based; settings: Orthopoxvirus vaccinia
[23] = tested on: Vesicular stomatitis virus; assay: Antiviral activity against VSV infected in human E6SM cell assessed as inhibition of virus-induced cytopathicity; assay type: functional, organism-based
[24] = tested on: Human alphaherpesvirus 1; assay: Antiviral activity against TK-deficient acyclovir-resistant HSV1 KOS infected in human E6SM cell assessed as inhibition of virus-induced cytopathicity; assay type: functional, organism-based; settings: Human alphaherpesvirus 1, KOS
[25] = tested on: Vesicular stomatitis virus; assay: Antiviral activity against VSV infected in human HeLa cell assessed as inhibition of virus-induced cytopathicity; assay type: functional, organism-based
[26] = tested on: Respiratory syncytial virus; assay: Antiviral activity against RSV infected in human HeLa cell assessed as inhibition of virus-induced cytopathicity; assay type: functional, organism-based
[27] = Cytotoxicity against human E6SM cells by MTT assay; assay type: cell-based
[28] = Cytotoxicity against human HeLa cells by MTT assay; assay type: cell-based
[29] = tested on: Human respirovirus 3; assay: Antiviral activity against Parainfluenza virus 3 infected in african green monkey Vero cells assessed as inhibition of virus-induced cytopathicity; assay type: functional, organism-based; settings: Human respirovirus 3, Vero
[30] = tested on: Reovirus sp.; assay: Antiviral activity against Reovirus infected in african green monkey Vero cells assessed as inhibition of virus-induced cytopathicity; assay type: functional, organism-based
[31] = tested on: Sindbis virus; assay: Antiviral activity against Sindbis virus infected in african green monkey Vero cells assessed as inhibition of virus-induced cytopathicity; assay type: functional, organism-based
[32] = tested on: Punta Toro virus; assay: Antiviral activity against Punta Toro virus infected in african green monkey Vero cells assessed as inhibition of virus-induced cytopathicity; assay type: functional, organism-based
[33] = Cytotoxicity against african green monkey Vero cells by MTT assay; assay type: cell-based; settings: chlorocebus sabaeus
[34] = tested on: Human immunodeficiency virus; assay: Antiviral activity against HIV SO6141 infected in human MT4 cells after 5 days by MTT assay; assay type: functional, organism-based; settings: Human immunodeficiency virus 1, SO6141, MT4, 120 h; in short: as §1

With `CC[n+]1ccc(-c2cc[n+](Cc3cc(Cc4ccc(-c5cc[n+](Cc6cc(C[n+]7ccc(-c8cc[n+](Cc9cc(C[n+]%10ccc(-c%11cc[n+](CC)cc%11)cc%10)cc(C[n+]%10ccc(-c%11cc[n+](CC)cc%11)cc%10)c9)cc8)cc7)cc(C[n+]7ccc(-c8cc[n+](Cc9cc(C[n+]%10ccc(-c%11cc[n+](CC)cc%11)cc%10)cc(C[n+]%10ccc(-c%11cc[n+](CC)cc%11)cc%10)c9)cc8)cc7)c6)cc5)cc4)cc(C[n+]4ccc(-c5cc[n+](CC)cc5)cc4)c3)cc2)cc1.F[P-](F)(F)(F)(F)F.F[P-](F)(F)(F)(F)F.F[P-](F)(F)(F)(F)F.F[P-](F)(F)(F)(F)F.F[P-](F)(F)(F)(F)F.F[P-](F)(F)(F)(F)F.F[P-](F)(F)(F)(F)F.F[P-](F)(F)(F)(F)F.F[P-](F)(F)(F)(F)F.F[P-](F)(F)(F)(F)F.F[P-](F)(F)(F)(F)F.F[P-](F)(F)(F)(F)F.F[P-](F)(F)(F)(F)F.F[P-](F)(F)(F)(F)F.F[P-](F)(F)(F)(F)F.F[P-](F)(F)(F)(F)F.F[P-](F)(F)(F)(F)F` the EC50 [1] was 0.26 µM, the EC50 [2] was greater than 19.7 µM and the EC50 [3] was 0.46 µM. It also gave a CC50 at 120 h [4] of 19.7 µM, a selectivity ratio [5] of 75.8 and an EC50 [6] of 1.62 mg/L. For the same compound, the CC50 at 120 h [7] was 4.04 mg/L, the “Ratio CC50/EC50” value [8] was 2.5 and the Time [9] was 1 h. For the same compound, the inhibition [10] was “Dose-dependent effect”, the EC50 [11] was 0.685 mg/L and the EC50 [12] was 21.5 mg/L. The EC50 [13] was less than 0.2 mg/L, the EC50 [14] was 5.9 mg/L and the EC50 [15] was less than 2 mg/L. For the same compound, the EC50 [16] was less than 0.2 mg/L, the EC50 [17] was less than 0.2 mg/L and the CC50 [18] was 102 mg/L. It also gave a selectivity ratio [19] of 149, an EC50 [20] of 2 mg/L and an EC50 [21] of 10 mg/L. It also gave an EC50 [22] greater than 50 mg/L, an EC50 [23] greater than 50 mg/L and an EC50 [24] of 10 mg/L. The EC50 [25] was greater than 50 mg/L, the EC50 [26] was 50 mg/L and the MCC [27] was greater than 50 µg/mL. The MCC [28] was greater than 50 µg/mL, the EC50 [29] was greater than 50 mg/L and the EC50 [30] was greater than 50 mg/L. It also gave an EC50 [31] greater than 50 mg/L, an EC50 [32] greater than 50 mg/L and an MCC [33] greater than 50 µg/mL. The EC50 [34] was no less than 1.55 µM.
